MC4R barr agon – MC4R agonists recruiting beta-arrestin, primary screen, cell-based, luminescence, agonist arm of biased-ligand search; AID 540308, 2011; Melanocortin receptor 4 (Homo sapiens), P32245; activation, % at 8.9 µM; U2OS MC4R beta-arrestin complementation; percent of melanotan II response, DMSO zero; 360,000 tested, 0.98% active;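 active = activation above a per-plate cutoff, the mean activation of sample wells on that plate plus 3 SD, cut at about 8% in these data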
Target sequence (P32245 whole entry, looked up): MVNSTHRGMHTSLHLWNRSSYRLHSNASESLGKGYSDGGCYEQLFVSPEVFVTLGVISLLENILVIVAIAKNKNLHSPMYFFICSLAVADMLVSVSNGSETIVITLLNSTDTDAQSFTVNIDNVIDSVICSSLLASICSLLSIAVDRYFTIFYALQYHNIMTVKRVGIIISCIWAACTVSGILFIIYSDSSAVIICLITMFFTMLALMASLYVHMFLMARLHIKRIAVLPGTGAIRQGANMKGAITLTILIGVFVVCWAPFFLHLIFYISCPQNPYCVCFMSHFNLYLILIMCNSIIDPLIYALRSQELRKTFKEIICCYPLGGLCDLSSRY
MC4R antag cAMP – MC4R antagonists of cAMP signaling, primary screen, cell-based, TR-FRET, antagonist arm of biased-ligand search; AID 540295, 2011; 360,000 tested, 0.48% active; Melanocortin receptor 4 (Homo sapiens), P32245; inhibition, % at 6.5 µM; MC4R-expressing cells, MTII-stimulated cAMP, LANCE TR-FRET;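 active = inhibition above its plate's cutoff, the mean of tested wells on that plate plus 3 SD, cut at about 29% in these data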
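Test system: U2OS cells stably expressing human melanocortin 4 receptor (MC4R); also added: Melanotan II challenge; compound: 6.5 µM single dose; timing: 30-min compound preincubation, 1-h Melanotan II challenge, 1-h detection, room temperature; signal: Eu-cAMP/anti-cAMP TR-FRET, emission 671 nm; repeats: one well per compound, no replicates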
Bfl-1 A1 inh – caspase 3/7 activation in MEF A1-2A-BIM cells, primary screen, A1 inhibitor project, cell-based, luminescence, HTS. caspase activation, % (no concentration beside the values). 330,000 tested, 0.066% active. Caspase-Glo 3/7 luminescence, 3 h; percent of clofoctol response, vehicle zero;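 active = over half of replicate activation scores above 10%, or exactly half above 10 with the replicate mean above 10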
UPR CHOP act – activators of apoptotic CHOP UPR arm, primary screen, cell-based, CHO-CHOP luciferase reporter, luminescence, uHTS; UPR activation; percent of tunicamycin response over DMSO baseline; activation, % at 10 µM; 330,000 tested, 0.34% active;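 active = at 10 µM dose, activation of 40% or more, normalized to positive control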
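Material: CHO-CHOP cells, stable luciferase reporter of PERK-eIF2a-CHOP signalling; quantity: 500 reporter cells seeded per well; buffer or medium: F12 medium containing 10% fetal bovine serum; compound: one dose, 10 µM in 0.5% DMSO; incubation: 6 h compound treatment, 37 °C; measured by: Steady-Glo luciferase luminescence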
UPR XBP1 act – activators of adaptive XBP1 UPR arm, primary screen, cell-based, CHO-XBP1 luciferase reporter, luminescence, uHTS. activation, % at 20 µM. IRE1-XBP1 UPR activation; percent of tunicamycin response, DMSO as zero. 330,000 tested, 0.33% active. AID 463104, 2010;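 active = versus positive control, 20 µM dose yields 30% or more activation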
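Material: CHO-XBP1 cells stably carrying IRE1-XBP1-driven luciferase reporter | Medium: F12 with 10% serum | Compound dosing: 20 µM single concentration, DMSO 1% | Incubation: Overnight seeding at 37 °C, 6 h compound treatment at 37 °C | Detection: Steady-Glo luminescence read | Read-out basis: % activation of reporter signal versus tunicamycin and DMSO controls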
cAMP nonselect – nonselective cAMP signaling inhibitors, parental cells, counter-screen for MC4R biased antagonist project, cell-based, TR-FRET, U2OS, forskolin, triplicate. shares compounds with MC4R antag cAMP. LANCE TR-FRET. inhibition, % at 6.5 µM. 1,600 tested, 26% active. AID 602193, 2012;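 active = mean inhibition over triplicates above the low-control well mean plus 3 SD, set per campaign, cut at about 13% in these data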;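 note: signal is single emission at 671 nm which falls as cellular cAMP rises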
MC4R antag conf – MC4R cAMP antagonists, retest, confirmation, cell-based, TR-FRET | shares compounds with MC4R antag cAMP | MC4R-expressing cells, MTII-stimulated cAMP | inhibition, % at 6.5 µM | 1,600 tested, 27% active; in the data active = inhibition above about 29%
Numbers stand for hits; . = inactive; / = no result given. This is a sample that favours compounds with a hit; in the whole collection about 2% have one here.

SMILES	MC4R barr agon	MC4R antag cAMP	Bfl-1 A1 inh	UPR CHOP act	UPR XBP1 act	cAMP nonselect	MC4R antag conf
COc1ccc(C[C@H]2CN3C(=NC[C@@H]3Cc3ccc(O)cc3)N2CCNC(=O)c2ccc(C)c(Br)c2)cc1	.	.	.	.	.	/	/
OC(c1ccc(F)c(F)c1)c1nc(-c2ccc3ccccc3c2)cs1 (centres undefined)	.	.	/	/	/	/	/
CC1(C)C(=O)Nc2ccccc2N1C(=O)COC(=O)c1cc(S(=O)(=O)N2CCOCC2)ccc1F	.	36	.	.	.	17	46
COC(=O)c1ccc(NC(=O)c2ccc(NS(=O)(=O)c3cccc4cccnc34)cc2)cc1	.	30	.	.	.	.	.
O=C(COC(=O)[C@H](Cc1ccccc1)NC(=O)c1ccco1)NCc1ccccc1	.	29.3	.	.	.	.	.
COc1ccc(-c2c3c(nc4sc5c(Cl)nc(C)nc5c24)CCC3)cc1	.	41	.	.	.	41	64
NS(=O)(=O)c1ccc(N2N=C(c3ccccc3)CC2c2ccc(Br)cc2)cc1 (centres undefined)	.	37	/	/	/	.	.
COC(=O)CSc1cnc2ccccc2n1	.	.	.	.	.	/	/
CN(C(=O)COC(=O)C(Cc1ccccc1)NC(=O)c1ccccc1)c1ccccc1 (centres undefined)	.	.	.	.	.	/	/
Cc1cc(S(=O)(=O)c2ccc(Cl)cc2)nc(S(=O)(=O)c2ccc(Cl)cc2)c1C#N	.	39	/	/	/	29	.
CCCCn1c(N)c(N(CCC(C)C)C(=O)CCCc2nc3ccccc3s2)c(=O)[nH]c1=O	.	30	.	.	.	.	.
COc1ccc(N=Cc2nc(-c3ccco3)oc2O)cc1	.	.	.	.	.	/	/
CCN(CC)C(=O)CCCc1c[nH]c2ccccc12	.	32.1	.	.	.	.	.
CC(=O)Nc1ccc2nc(NC(=O)c3cccnc3)sc2c1	.	.	.	.	.	/	/
CCOc1ccc(NC(=O)c2ccc(NS(=O)(=O)c3cccc4cccnc34)cc2)cc1	.	.	/	/	/	/	/
Cc1ccc(-c2cnc(C(O)c3cc(C)cc(C)c3)[nH]2)cc1 (centres undefined)	.	.	/	/	/	/	/
CCCCCCn1c(SCC(=O)NC2CCS(=O)(=O)C2)nc2ccccc2c1=O (centres undefined)	.	.	/	/	/	/	/
COc1cc(C(=O)OC2CCOC2=O)cc(Cl)c1OC (centres undefined)	.	30	.	.	.	16	30
CCCCOc1c(Br)cc(/C=C2\N=C(C)OC2=O)cc1OCC	.	33	.	.	.	.	.
CCOC(=O)C1=C(COC(=O)CNS(=O)(=O)c2ccc(C)c(C)c2)NC(=O)NC1C (centres undefined)	.	30	/	/	/	.	.
Cn1c(=S)[nH]c2scc(-c3cccs3)c2c1=O	.	.	/	/	/	/	/
O=C(CSc1n[nH]c(-c2cccs2)n1)NC1CCS(=O)(=O)C1 (centres undefined)	.	.	.	.	.	/	/
C=CCn1c(=S)[nH]c2scc(-c3cccs3)c2c1=O	.	51	/	/	/	17	.

Screens from PubChem BioAssay.
